Data set [1] has as its target T1, Thymidine kinase (Human alphaherpesvirus 1) (UniProt Q9QNF7).
T1 sequence (whole entry): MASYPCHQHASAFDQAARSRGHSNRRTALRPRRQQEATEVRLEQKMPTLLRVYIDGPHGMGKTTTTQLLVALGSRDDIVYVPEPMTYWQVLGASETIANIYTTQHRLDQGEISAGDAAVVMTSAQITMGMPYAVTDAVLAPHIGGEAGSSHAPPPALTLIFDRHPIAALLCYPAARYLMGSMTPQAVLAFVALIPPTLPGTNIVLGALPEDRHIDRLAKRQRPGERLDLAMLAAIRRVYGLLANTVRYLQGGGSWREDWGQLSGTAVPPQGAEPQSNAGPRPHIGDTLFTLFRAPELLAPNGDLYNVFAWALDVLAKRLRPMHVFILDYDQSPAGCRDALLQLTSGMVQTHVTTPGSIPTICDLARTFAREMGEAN
Description: Inhibition of Herpes simplex virus type 1 thymidine kinase.

Data set [2] addresses T2, Purine nucleoside phosphorylase (Homo sapiens) (UniProt P00491).
T2 sequence (whole entry): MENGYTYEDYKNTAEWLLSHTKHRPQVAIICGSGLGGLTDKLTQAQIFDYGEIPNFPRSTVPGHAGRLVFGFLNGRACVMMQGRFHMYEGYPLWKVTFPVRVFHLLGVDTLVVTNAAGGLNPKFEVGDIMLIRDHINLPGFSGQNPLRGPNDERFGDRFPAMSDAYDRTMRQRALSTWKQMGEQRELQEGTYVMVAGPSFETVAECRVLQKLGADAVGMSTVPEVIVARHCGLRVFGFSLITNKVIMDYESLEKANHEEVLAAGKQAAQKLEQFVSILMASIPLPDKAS
Description: Inhibition of human purine nucleoside phosphorylase.

In data set [3] the target is T3, Group 3 secretory phospholipase A2 (Homo sapiens) (UniProt Q9NZ20).
T3 sequence (whole entry): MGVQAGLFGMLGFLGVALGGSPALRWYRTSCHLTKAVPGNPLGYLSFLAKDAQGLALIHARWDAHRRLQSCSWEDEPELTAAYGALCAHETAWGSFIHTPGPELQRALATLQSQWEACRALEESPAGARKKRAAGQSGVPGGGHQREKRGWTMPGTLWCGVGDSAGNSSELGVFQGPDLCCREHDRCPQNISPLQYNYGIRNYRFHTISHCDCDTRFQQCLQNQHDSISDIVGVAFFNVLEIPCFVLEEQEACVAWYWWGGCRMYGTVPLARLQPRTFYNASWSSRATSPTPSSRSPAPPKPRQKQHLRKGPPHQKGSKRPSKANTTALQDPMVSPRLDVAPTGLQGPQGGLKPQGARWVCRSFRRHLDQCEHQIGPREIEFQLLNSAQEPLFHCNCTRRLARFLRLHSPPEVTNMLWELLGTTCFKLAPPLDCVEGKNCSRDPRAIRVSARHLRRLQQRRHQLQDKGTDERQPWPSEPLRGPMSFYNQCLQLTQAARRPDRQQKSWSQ
Nature of the data set: Inhibition of human group 3 sPLA2 at 10 uM. A digest of the protocol: (§1)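 Human group III sPLA2 catalytic domain made in Drosophila S2 cells. Inhibitor at 10 or 100 µM preincubated 10 min with enzyme in Tris pH 8.0 buffer with 10 mM CaCl2 and 0.1% BSA. Then 15 min room-temperature hydrolysis of 3H-oleate-labelled E. coli membranes. Stopped with EDTA and fatty-acid-free BSA; supernatant counts after centrifugation.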

A further data set concerns the target T4, Sulfotransferase 1E1 (Homo sapiens, UniProt P49888).
T4 sequence (P49888 whole entry): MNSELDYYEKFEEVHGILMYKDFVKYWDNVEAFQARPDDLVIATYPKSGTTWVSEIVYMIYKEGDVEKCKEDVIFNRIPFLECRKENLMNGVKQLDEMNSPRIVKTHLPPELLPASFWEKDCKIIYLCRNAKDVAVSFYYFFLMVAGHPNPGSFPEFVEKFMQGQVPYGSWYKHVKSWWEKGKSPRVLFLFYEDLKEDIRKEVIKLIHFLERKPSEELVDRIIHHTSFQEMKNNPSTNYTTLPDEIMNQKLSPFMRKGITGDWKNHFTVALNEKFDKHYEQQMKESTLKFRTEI
Nature of the data set: Inhibition of human estrogen sulfotransferase.

The target in data set [4] is T3, Group 3 secretory phospholipase A2 (Homo sapiens). Nature of the data set: Inhibition of human group 3 sPLA2 at 100 uM. The gist of the method:
as §1

The species named for another data set is Homo sapiens. Nature of the data set: Inhibition of methionine aminopeptidase.
Data set [5] deals with T5, Purine nucleoside phosphorylase (Toxoplasma gondii, UniProt Q2HXR2).
T5 sequence (Q2HXR2 whole entry): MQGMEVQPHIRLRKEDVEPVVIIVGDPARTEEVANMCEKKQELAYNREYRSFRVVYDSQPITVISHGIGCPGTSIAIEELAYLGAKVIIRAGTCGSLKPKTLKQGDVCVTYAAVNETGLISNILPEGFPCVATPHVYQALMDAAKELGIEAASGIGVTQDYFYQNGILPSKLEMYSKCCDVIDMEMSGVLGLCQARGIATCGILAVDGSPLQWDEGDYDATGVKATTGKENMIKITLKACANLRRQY
Description: Inhibition of Toxoplasma gondii purine nucleoside phosphorylase.

The next data set has as its target T6, Phospholipase A2 group V (Homo sapiens, UniProt P39877).
T6 sequence (P39877 whole entry): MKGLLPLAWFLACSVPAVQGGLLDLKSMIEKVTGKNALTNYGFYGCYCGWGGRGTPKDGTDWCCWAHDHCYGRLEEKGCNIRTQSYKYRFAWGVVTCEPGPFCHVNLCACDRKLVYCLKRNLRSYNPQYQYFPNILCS
Description: Inhibition of human group 5 sPLA2. A digest of the protocol:
(§2)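 Recombinant human sPLA2 expressed in E. coli, at 40 pM for group V or 20 pM for group X, preincubated with inhibitor 10 min (15 min in legends). Buffer is 100 mM Tris pH 8.0, 10 mM CaCl2, 0.1% BSA. Substrate is E. coli membranes carrying 100,000 dpm 3H-oleate phospholipids, 15 min at room temperature. Reaction stopped with EDTA/fatty-acid-free BSA and centrifuged; supernatant radioactivity counted. Single 30 µM or concentration series for IC50; at least three experiments.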

Data set [6] concerns the target T7, Group 10 secretory phospholipase A2 (Homo sapiens, UniProt O15496).
T7 sequence (O15496 whole entry): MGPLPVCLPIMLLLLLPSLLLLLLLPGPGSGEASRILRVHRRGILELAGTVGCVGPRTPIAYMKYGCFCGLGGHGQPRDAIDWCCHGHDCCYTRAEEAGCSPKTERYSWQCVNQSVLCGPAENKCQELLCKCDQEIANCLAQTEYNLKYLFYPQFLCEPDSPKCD
Nature of the data set: Inhibition of human group 10 sPLA2. The gist of the method:
as §2

Data set [7] has as its target T8, Phospholipase A2 group V (Homo sapiens) (UniProt P39877).
T8 sequence (whole entry): T6 sequence (P39877 whole entry)
Description: Inhibition of human group 5 sPLA2 at 30 uM. The gist of the method: as §2

Data set [8] has as its target T9, Group 10 secretory phospholipase A2 (Homo sapiens) (UniProt O15496).
T9 sequence (whole entry): T7 sequence (O15496 whole entry)
Description: Inhibition of human group 10 sPLA2 at 30 uM. A digest of the protocol:
as §2

Data set [9] deals with T10, Phospholipase A2, membrane associated (Homo sapiens) (UniProt P14555).
T10 sequence (whole entry): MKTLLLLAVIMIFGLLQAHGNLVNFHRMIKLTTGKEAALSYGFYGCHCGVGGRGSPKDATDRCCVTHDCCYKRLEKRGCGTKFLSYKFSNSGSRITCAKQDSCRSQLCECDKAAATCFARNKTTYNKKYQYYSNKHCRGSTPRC
Description: Inhibition of human group 2A sPLA2 at 30 uM. A digest of the protocol: (§3)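 Recombinant human group IB or IIA sPLA2 from E. coli, enzyme level set for linear hydrolysis. Preincubated 10 min with inhibitor at 30 µM in 100 mM Tris pH 8.0, 10 mM CaCl2, 0.1% BSA. 3H-oleate-labelled E. coli membrane substrate added for 15 min at room temperature. Stopped with EDTA/BSA, centrifuged at 14000g, released radioactivity counted; expressed as percent inhibition.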

For data set [10], the target named is Phospholipase A2 (Homo sapiens) (UniProt P04054). Nature of the data set: Inhibition of human group 1B sPLA2 at 30 uM. A digest of the protocol: as §3
Chain of Phospholipase A2 (Homo sapiens) (P04054 23-148 limits assumed): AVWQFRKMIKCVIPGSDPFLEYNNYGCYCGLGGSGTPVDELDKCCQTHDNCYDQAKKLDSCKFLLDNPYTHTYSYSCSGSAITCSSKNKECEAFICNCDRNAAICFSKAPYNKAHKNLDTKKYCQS

Calls of active or inactive are those of the source. The rule behind the calls is not given here. A value given as a limit tells only on which side of the number the result lay.

The text below walks through data of ChEMBL document CHEMBL1137329, “In silico-guided target identification of a scaffold-focused library: 1,3,5-triazepan-2,6-diones as novel phospholipase A2 inhibitors” (J Med Chem, 2006).

Take `CN1CNC(=O)N[C@@H](CN)C1=O`: the outcome (in data set [1]; in data set [2]; in data set [3]; in data set [4]; in the data set filed under Homo sapiens) was inactive. For the same compound, the Activity result on Sulfotransferase 1E1 is given as “Not Active”.

Usually Ki stands for a measure of affinity in units of concentration, obtained from inhibition or displacement. The low end stands for a stronger hold on the target, the high end for a looser hold on the target. On to `O=C1N[C@@H](Cc2ccccc2)C(=O)N2C[C@H](OCc3ccccc3)C[C@H]2N1`, for which the outcome (in data set [1]; in data set [2]; in data set [3]; in [4]; in the data set filed under Homo sapiens) was inactive. Further, in [5], the inhibition constant (Ki) was determined as 8 µM. Further, at Sulfotransferase 1E1, the Activity result is “Not Active”.

For orientation: IC50 means the concentration that gives 50% inhibition. A high value points to weaker potency. Usually inhibition stands for the drop in the measured response relative to a control, in per cent. Read a high inhibition as a response far below the control. For the compound `CN1CN(CC(=O)OC(C)(C)C)C(=O)N(CC(=O)OC(C)(C)C)[C@@H](Cc2ccccc2)C1=O`, the IC50 (at Phospholipase A2 group V; in [6]) was 11 µM in each case. The inhibition in data set [7] is over 70%.

`CN1CN(CC(=O)OC(C)(C)C)C(=O)N[C@@H](Cc2ccc3ccccc3c2)C1=O` displayed an inhibition in [7] of over 70%.

As for `CC(C)[C@@H]1NC(=O)N(CC(=O)OC(C)(C)C)CN(C)C1=O`, the IC50 against Phospholipase A2 group V was 12 µM; in data set [6], 11 µM. The inhibition in data set [7] and in data set [8] was over 70% throughout.

Take `CN1CN(CC(=O)O)C(=O)N[C@@H](Cc2ccccc2)C1=O`: the inhibition in data set [9] stood at 25%. Moreover, the outcome (in [1]; in data set [2]; in data set [3]; in data set [10]; in data set [4]; in the data set filed under Homo sapiens) was inactive. Also, at Sulfotransferase 1E1, the Activity entry is listed as “Not Active”.

With `C[C@@H]1NC(=O)NC2Cc3ccccc3CN2C1=O` (stereo partly drawn), the result (in data set [1]; in data set [2]; in data set [3]; in [4]; in the data set filed under Homo sapiens) was inactive. In addition, at Sulfotransferase 1E1, the Activity entry is listed as “Not Active”.

As for `CC(C)(C)OC(=O)CN1C(=O)N[C@@H](Cc2ccccc2)C(=O)N2CCC[C@@H]12`, the inhibition in [7] was over 70%.

In data set [7], `CN1CN(CC(=O)O)C(=O)N(CC(=O)O)[C@@H](Cc2ccccc2)C1=O` gave an inhibition of over 70%.

Consider `CN1CN(C/C=C/C(=O)OC(C)(C)C)C(=O)N[C@@H](Cc2ccccc2)C1=O`, for which the inhibition in data set [8] was over 70%.

For the compound `CC(C)C[C@@H]1NC(=O)NCN(C)C1=O`, the outcome (in data set [1]; in data set [2]; in data set [3]; in data set [4]; in the data set filed under Homo sapiens) was inactive. At Sulfotransferase 1E1, the Activity entry is “Not Active”.

In [7], `CC(C)(C)OC(=O)CN1C(=O)N[C@@H](Cc2ccc3ccccc3c2)C(=O)N2CCC[C@@H]12` came in with an inhibition of over 70%.

As for `CN1CN(CCCC(=O)O)C(=O)N[C@@H](Cc2ccccc2)C1=O`, the inhibition in [7] and in data set [8] was over 70% throughout.

With `CN1CN(CCCC(N)=O)C(=O)N[C@@H](Cc2ccccc2)C1=O`, in data set [7], the inhibition was over 70%.

Consider `CN1CNC(=O)N[C@@H](Cc2ccccc2)C1=O`, for which the result (in [1]; in data set [2]; in data set [3]; in data set [4]; in the data set filed under Homo sapiens) was inactive. Also, the Activity entry on Sulfotransferase 1E1 is on record as “Not Active”.

On to `CN1C(=O)[C@H](Cc2ccccc2)NC(=O)N[C@@H]1Cc1ccccc1`, for which the IC50 at Phospholipase A2 group V stood at 11 µM; in data set [6], 13 µM. The inhibition in data set [7] is over 70%.

Regarding `O=C1N[C@@H](Cc2ccccc2)C(=O)N2C[C@H](O)C[C@H]2N1`, the result (in data set [1]; in [2]; in data set [3]; in data set [4]; in the data set listed under Homo sapiens) was inactive. Besides, the Activity result at Sulfotransferase 1E1 is reported as “Not Active”.

With `COC(=O)CN1CN(C)C(=O)[C@H](Cc2ccccc2)NC1=O`, the inhibition in data set [7] was over 70%.

On to `CC(C)[C@@H]1NC(=O)N(Cc2ccccc2)CN(C)C1=O`, for which the inhibition in data set [7] and in data set [8] was over 70% throughout.

With `O=C1[C@@H]2Cc3ccccc3CN2C(=O)N[C@@H]2CCCN12`, the result (in data set [1]; in [2]; in [3]; in data set [4]; in the data set listed under Homo sapiens) was inactive. Besides, at Sulfotransferase 1E1, the Activity result is “Not Active”.

Consider `CN1CN(C/C=C/C(=O)O)C(=O)N[C@@H](Cc2ccccc2)C1=O`, for which the IC50 against Phospholipase A2 group V is 12 µM; in data set [6], 10 µM. The inhibition in data set [7] and in data set [8] was over 70% each time.

The compound `CC(C)(C)OC(=O)CN1C(=O)N(CC(=O)OC(C)(C)C)[C@@H](Cc2ccccc2)C(=O)N2CCC[C@H]21` showed an inhibition in data set [8] of over 70%.

Consider `CN1CN(CC(=O)OC(C)(C)C)C(=O)N[C@@H](Cc2ccccc2)C1=O`, for which the inhibition in data set [7] was over 70%.
